Reference: PubChem BioAssay AID588825 (Broad Institute, 2011)
The source made the active and inactive calls.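 How the source made its calls: active means signal drop whose fitted AC50 is at most twice the top valid dose for that sample; inconclusive means flat fit with a moderate drop, or a poor fit; inactive means the rest.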

Tested on: CHO ldlA7 parental cells, DiI-HDL uptake fluorescence, 3 h
Assay: SR-BI-independent HDL uptake inhibition, parental line – CHO ldlA7 parental cells, fluorescence, dry powder, counter-screen for SR-BI HDL uptake inhibitor project, dose response (AID 588825)
Settings: not given
How it was run: (§1)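 material = parental CHO ldlA7 cells lacking LDL receptor, no mSR-BI overexpression | medium = HEPES-buffered Ham's F12 containing fatty-acid-free BSA | also added = DiI-labelled HDL at 10 µg/mL final | schedule = overnight cell attachment, then 3 h compound plus DiI-HDL exposure at 37 °C | detection = bottom-read fluorescence, 550 nm ex, 595 nm em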

Compound | AC50
CCCCCCC1CCC/C1=N\NC(N)=S (configuration not stated) | > 70 µM (inactive)

Tested on: not listed separately
Assay: as above
Settings: CHO ldlA7 parental cells, DiI-HDL uptake fluorescence, 3 h; at 30 µM (top of the series)
How it was run: as §1

Compound | activity change, negative = inhibition
C[C@@H]1CN([C@@H](C)CO)C(=O)Cc2cc(NC(=O)Nc3ccc(C(F)(F)F)cc3)ccc2O[C@@H]1CN(C)S(=O)(=O)c1ccc(Cl)cc1 | 19.1% (inactive)

Same assay, conditions: CHO ldlA7 parental cells, DiI-HDL uptake fluorescence, 3 h; at 35 µM (top of the series)

Compound | activity change, negative = inhibition
COc1ccc(-c2cc(CC(=O)N(C3CCCCC3)C(C)C(=O)NC3CCCC3)no2)cc1OC (configuration not stated) | 3.44% (inactive)
COc1cc(OC)cc(C(=O)Nc2nc(-c3ccc4c(c3)CCN4C(=O)OC(C)(C)C)cs2)c1 | 1.78% (inactive)
CCC(=O)N1CCc2cc(-c3csc(NC(=O)c4ccc(F)c(OC)c4)n3)ccc21 | 7.73% (inactive)
COc1c(NC(=O)C(=O)c2ccc(OCCN3CCOCC3)c3ccccc23)cc(C(C)(C)C)cc1NS(C)(=O)=O | 8% (inactive)
CCNC(=O)N1CCc2cc(-c3csc(NC(=O)c4cc(OC)cc(OC)c4)n3)ccc21 | -0.713% (inactive)
C[C@H](C(=O)NC1CCCC1)N(C(=O)Cn1nnc(-c2ccc3c(c2)OCO3)n1)C1CCCCC1 | 0.283% (inactive)
CCC(=O)N1CCc2cc(-c3csc(NC(=O)c4cccc(OC)c4)n3)ccc21 | 14.2% (inactive)
CC(C)(Sc1cc(C(C)(C)C)c(O)c(C(C)(C)C)c1)Sc1cc(C(C)(C)C)c(O)c(C(C)(C)C)c1 | -1.71% (inactive)
Cc1ccc2oc(-c3cccc(NC(=O)c4cc(-n5cnnc5)ccc4Cl)c3)nc2c1 | -1.07% (inactive)
CC1CCC/C=C/C2CC(O)CC2C(O)/C=C\C(=O)O1 (configuration not stated) | -6.83% (inactive)
C[C@@H]1CN([C@H](C)CO)C(=O)c2cc(NC(=O)Cc3cn(C)c4ccccc34)ccc2O[C@H]1CN(C)S(=O)(=O)c1ccc(Cl)cc1 | 5.56% (inactive)
CC(=O)N1CCc2cc(-c3nc(NC(=O)c4cccc(OC(F)(F)F)c4)sc3C)ccc21 | 0.208% (inactive)
CCC(=O)N1CC(C)(C)c2cc(-c3csc(NC(=O)c4cc(OC)cc(OC)c4)n3)ccc21 | -2.41% (inactive)
COc1cc(OC)cc(C(=O)Nc2nc(-c3ccc4c(c3)CCN4C(=O)CN(C)C)cs2)c1 | 3.12% (inactive)
COCC(=O)N1CCc2cc(-c3csc(NC(=O)c4cc(OC)cc(OC)c4)n3)ccc21 | 1.62% (inactive)
